One compound from ChEMBL document CHEMBL3808325, “Discovery and Optimization of Macrocyclic Quinoxaline-pyrrolo-dihydropiperidinones as Potent Pim-1/2 Kinase Inhibitors” (ACS Med Chem Lett, 2016) can be followed below.

Data set [1] has as its target Serine/threonine-protein kinase pim-3 (Homo sapiens) (UniProt Q86V86). Kind of data set: Inhibition of human PIM3 assessed as remaining enzyme activity at 1 uM by KINOMEscan assay. The procedure, abridged: (§1)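 Profiled at 1 μM compound across a scanMAX KINOMEscan panel of 392 nonmutant kinases. Activity is reported as percent-of-control (POC). Panel-wide S(10) and S(1) selectivity scores are the fraction of kinases with POC below 10% and below 1%.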

The next data set has as its system KMS-12-BM. As to the kind of experiment: Antitumor activity against human KMS-12-BM cells xenografted in orally dosed SCID-beige mouse administered as qd relative to vehicle control. Format: functional, organism-based. The procedure, abridged:
(§2)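 Mouse KMS-12-BM xenograft efficacy study running 16 days. Oral dosing once daily at 10, 25, 50 or 100 mg/kg. Tumor volume compared with vehicle-treated controls.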
A general note: Xenograft models place foreign cells or tissue in a host animal.

The target in data set [2] is Dual specificity protein kinase CLK1 (Homo sapiens) (UniProt P49759). Kind of data set: Inhibition of human CLK1 assessed as remaining enzyme activity at 1 uM by KINOMEscan assay. The procedure, abridged:
(§3)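 scanMAX KINOMEscan panel of 392 nonmutant kinases, compound tested at 1 μM. Result expressed as percent of control (POC). S(10) and S(1) scores are the fraction of kinases with POC below 10% and below 1%.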

Data set [3] has as its target Serine/threonine-protein kinase haspin (Homo sapiens) (UniProt Q8TF76). As to the kind of experiment: Inhibition of human haspin assessed as remaining enzyme activity at 1 uM by KINOMEscan assay. The procedure, abridged:
as §3

The nature of data set [4]: Half life in Sprague-Dawley rat at 2 mg/kg, iv. Format: ADME, organism-based. As to conditions: in vivo. The procedure, abridged: (§4)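 Pharmacokinetics in male Sprague–Dawley rats. Clearance also expressed as a percentage of liver blood flow. Oral bioavailability determined.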
Data set [5] in a line: Oral bioavailability in Sprague-Dawley rat at 5 mg/kg. The settings on record: in vivo. Format: ADME, organism-based. The procedure, abridged: as §4
Data set [6] deals with Mus musculus. Kind of data set: Toxicity in human KMS-12-BM cells xenografted SCID-beige mouse assessed as effect on body weight at 10 to 100 mg/kg, po qd. Format: organism-based. The settings on record: in vivo. The procedure, abridged:
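Tolerability followed in KMS-12-BM xenograft mice given oral doses once daily at 10, 25, 50 or 100 mg/kg over a 16-day efficacy study. Body weight monitored throughout.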

The nature of data set [7]: Fraction unbound in SCID-beige mouse plasma at 5 uM by LC/MS analysis. Format: ADME, cell-free.
The target in data set [8] is Casein kinase I isoform delta (Homo sapiens) (UniProt P48730). As to the kind of experiment: Inhibition of full-length human CSNK1D expressed in bacterial system assessed as remaining enzyme activity at 1 uM by KINOMEscan assay. Summed up: as §3
Data set [9] can be described thus: Cytotoxicity against human KMS-12-BM cells after 72 hrs by cell titer-glo luminescence assay. Format: functional, cell-based. Background: ATP-based viability assays read luminescence as a measure of living cells.
A short description of data set [10]: Drug metabolism in rat liver microsomes assessed as compound turnover at 1 uM incubated for 30 mins. As to conditions: read-out: Drug metabolism. Format: ADME. Background: Microsomes from liver hold many membrane-bound enzymes, among them those of drug oxidation.
The target of data set [11] is Casein kinase II subunit alpha (Homo sapiens) (UniProt P68400). Kind of data set: Inhibition of full-length human CSNK2A1 expressed in mammalian system assessed as remaining enzyme activity at 1 uM by KINOMEscan assay. Summed up:
as §3

Data set [12] is described as follows: Drug metabolism in human liver microsomes assessed as compound turnover at 1 uM incubated for 30 mins. Format: ADME. As to conditions: read-out: Drug metabolism.
Data set [13] can be described thus: Antitumor activity against human KMS-12-BM cells xenografted in SCID-beige mouse at 100 mg/kg, po qd relative to vehicle control. Format: functional. The settings on record: read-out: TGI. Summed up: as §2
For data set [14], the target named is Mitogen-activated protein kinase 15 (Homo sapiens) (UniProt Q8TD08). As to the kind of experiment: Inhibition of human MAPK15 assessed as remaining enzyme activity at 1 uM by KINOMEscan assay. The procedure, abridged: as §3
The target of data set [15] is Dual specificity tyrosine-phosphorylation-regulated kinase 1A (Homo sapiens) (UniProt Q13627). Kind of data set: Inhibition of human DYRK1A assessed as remaining enzyme activity at 1 uM by KINOMEscan assay. The procedure, abridged: as §3
For data set [16], the system named is Mus musculus. As to the kind of experiment: In vivo inhibition of Pim1/2-mediated BAD protein phosphorylation at Ser-112 in human KMS-12-BM cells xenografted in SCID-beige mouse assessed as pBAD level at 50 mg/kg, po administered as single dose measured after 16 hrs by meso scale discovery assay. Format: functional. More on the design: scale not given: the % may be the effect or the level left. Summed up:
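KMS-12-BM xenograft mice given a single oral dose of 25, 50 or 100 mg/kg. Tumor Ser-112 pBAD measured at time points through 16 h postdose. EC50 obtained by fitting all individual total plasma concentration–pBAD response data. Unbound value derived from mouse plasma fraction unbound.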

For data set [17], the target named is Serine/threonine-protein kinase pim-1 (Homo sapiens, UniProt P11309). As to the kind of experiment: Inhibition of human PIM1 assessed as remaining enzyme activity at 1 uM by KINOMEscan assay. Summed up: as §1
Data set [18] concerns the target Myosin light chain kinase family member 4 (Homo sapiens) (UniProt Q86YV6). Kind of data set: Inhibition of human MYLK4 assessed as remaining enzyme activity at 1 uM by KINOMEscan assay. Summed up:
as §3

A value given as a limit tells only on which side of the number the result lay.

Chain of Dual specificity protein kinase CLK1 (Homo sapiens) (P49759 whole entry, looked up): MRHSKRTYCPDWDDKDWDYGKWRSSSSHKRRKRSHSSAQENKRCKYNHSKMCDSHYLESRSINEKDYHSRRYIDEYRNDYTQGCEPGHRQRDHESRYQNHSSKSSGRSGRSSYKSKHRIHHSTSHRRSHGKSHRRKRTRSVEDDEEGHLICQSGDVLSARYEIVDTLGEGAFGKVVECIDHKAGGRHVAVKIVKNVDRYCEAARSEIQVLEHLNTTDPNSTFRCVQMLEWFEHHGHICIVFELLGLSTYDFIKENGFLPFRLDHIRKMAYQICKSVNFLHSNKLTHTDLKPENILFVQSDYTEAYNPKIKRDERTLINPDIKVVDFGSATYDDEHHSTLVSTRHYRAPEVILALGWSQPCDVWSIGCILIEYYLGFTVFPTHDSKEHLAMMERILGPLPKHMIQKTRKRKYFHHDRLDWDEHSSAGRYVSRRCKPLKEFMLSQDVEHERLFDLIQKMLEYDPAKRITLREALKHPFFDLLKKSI
Chain of Casein kinase II subunit alpha (Homo sapiens) (P68400 whole entry, looked up): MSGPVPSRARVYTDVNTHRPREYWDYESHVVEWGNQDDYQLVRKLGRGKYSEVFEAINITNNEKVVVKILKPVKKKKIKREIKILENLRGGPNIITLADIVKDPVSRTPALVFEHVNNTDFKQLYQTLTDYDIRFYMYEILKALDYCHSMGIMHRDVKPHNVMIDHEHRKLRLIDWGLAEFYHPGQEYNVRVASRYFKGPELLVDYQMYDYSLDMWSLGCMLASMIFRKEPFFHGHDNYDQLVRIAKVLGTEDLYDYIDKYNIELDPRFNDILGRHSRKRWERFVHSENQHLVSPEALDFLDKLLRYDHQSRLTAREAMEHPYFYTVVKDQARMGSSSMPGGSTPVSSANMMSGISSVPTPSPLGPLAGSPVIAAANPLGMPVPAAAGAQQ
Chain of Mitogen-activated protein kinase 15 (Homo sapiens) (Q8TD08 whole entry): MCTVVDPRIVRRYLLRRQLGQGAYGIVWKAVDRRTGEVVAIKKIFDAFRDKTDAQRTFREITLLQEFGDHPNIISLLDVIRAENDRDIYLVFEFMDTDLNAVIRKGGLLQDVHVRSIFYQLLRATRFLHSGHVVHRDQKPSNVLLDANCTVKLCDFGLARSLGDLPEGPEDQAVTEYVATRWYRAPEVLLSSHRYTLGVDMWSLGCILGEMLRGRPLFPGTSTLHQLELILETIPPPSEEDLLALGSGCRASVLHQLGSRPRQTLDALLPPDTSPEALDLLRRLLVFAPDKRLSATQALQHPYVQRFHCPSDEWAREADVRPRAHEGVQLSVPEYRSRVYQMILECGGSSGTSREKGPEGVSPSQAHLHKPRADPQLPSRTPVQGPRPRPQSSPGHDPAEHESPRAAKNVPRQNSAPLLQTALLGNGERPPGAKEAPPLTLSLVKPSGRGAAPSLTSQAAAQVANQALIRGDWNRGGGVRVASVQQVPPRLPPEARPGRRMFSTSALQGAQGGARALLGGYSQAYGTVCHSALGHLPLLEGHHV
Chain of Myosin light chain kinase family member 4 (Homo sapiens) (Q86YV6 whole entry): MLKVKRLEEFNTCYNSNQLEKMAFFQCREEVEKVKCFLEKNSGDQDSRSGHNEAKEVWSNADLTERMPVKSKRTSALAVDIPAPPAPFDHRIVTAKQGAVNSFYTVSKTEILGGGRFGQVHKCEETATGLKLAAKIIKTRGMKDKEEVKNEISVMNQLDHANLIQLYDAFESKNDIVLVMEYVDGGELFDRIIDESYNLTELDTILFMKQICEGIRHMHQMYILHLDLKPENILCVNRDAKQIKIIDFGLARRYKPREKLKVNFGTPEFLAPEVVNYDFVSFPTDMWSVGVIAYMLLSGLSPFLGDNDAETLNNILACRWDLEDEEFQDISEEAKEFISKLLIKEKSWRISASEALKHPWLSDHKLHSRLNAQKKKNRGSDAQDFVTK
Chain of Casein kinase I isoform delta (Homo sapiens) (P48730 whole entry, looked up, canonical isoform): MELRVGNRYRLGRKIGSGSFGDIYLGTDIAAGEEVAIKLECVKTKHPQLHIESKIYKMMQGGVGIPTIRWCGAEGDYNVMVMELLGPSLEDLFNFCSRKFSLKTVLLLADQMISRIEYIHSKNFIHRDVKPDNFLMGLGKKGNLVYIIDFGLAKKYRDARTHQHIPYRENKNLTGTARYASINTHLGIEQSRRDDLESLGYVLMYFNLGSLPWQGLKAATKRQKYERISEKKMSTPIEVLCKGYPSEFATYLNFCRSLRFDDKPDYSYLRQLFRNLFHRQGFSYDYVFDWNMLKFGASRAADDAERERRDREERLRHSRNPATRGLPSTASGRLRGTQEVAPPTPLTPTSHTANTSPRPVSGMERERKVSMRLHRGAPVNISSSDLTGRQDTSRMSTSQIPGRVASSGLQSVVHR
Chain of Serine/threonine-protein kinase pim-1 (P11309 whole entry, looked up): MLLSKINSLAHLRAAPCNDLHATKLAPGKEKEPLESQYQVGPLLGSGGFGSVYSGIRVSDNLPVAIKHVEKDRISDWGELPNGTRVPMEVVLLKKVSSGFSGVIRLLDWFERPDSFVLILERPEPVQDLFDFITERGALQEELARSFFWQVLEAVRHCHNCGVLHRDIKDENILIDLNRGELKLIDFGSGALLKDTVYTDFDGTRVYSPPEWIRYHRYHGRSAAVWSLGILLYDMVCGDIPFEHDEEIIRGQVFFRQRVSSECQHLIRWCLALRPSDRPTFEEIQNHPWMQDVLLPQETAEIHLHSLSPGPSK
Chain of Serine/threonine-protein kinase haspin (Homo sapiens) (Q8TF76 whole entry): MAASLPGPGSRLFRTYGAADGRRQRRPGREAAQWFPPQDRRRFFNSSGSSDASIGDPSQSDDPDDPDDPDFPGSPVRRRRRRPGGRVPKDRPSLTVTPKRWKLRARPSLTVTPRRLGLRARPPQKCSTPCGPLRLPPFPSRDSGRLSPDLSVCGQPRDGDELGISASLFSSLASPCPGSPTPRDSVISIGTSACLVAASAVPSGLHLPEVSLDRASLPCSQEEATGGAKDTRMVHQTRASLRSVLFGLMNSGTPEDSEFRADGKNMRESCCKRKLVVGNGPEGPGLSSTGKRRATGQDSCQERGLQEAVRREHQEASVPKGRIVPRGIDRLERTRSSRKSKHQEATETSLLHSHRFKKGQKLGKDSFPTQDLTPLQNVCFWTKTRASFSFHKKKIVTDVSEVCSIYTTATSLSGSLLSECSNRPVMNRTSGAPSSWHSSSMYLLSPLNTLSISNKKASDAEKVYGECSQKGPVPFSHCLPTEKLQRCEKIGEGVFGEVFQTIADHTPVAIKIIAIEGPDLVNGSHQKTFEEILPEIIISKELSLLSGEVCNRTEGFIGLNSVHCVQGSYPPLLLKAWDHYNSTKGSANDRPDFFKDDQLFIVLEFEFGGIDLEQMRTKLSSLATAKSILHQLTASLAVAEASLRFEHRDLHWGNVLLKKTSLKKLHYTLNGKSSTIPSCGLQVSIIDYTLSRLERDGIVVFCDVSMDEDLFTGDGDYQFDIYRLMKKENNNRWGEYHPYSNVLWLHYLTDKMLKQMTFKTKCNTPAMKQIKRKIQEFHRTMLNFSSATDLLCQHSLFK

A word on the half-life: it is the time needed for the level to fall by half in the phase considered. In general, bioavailability refers to the share of a dose that reaches the circulation, judged against a reference dose that is usually intravenous. One may read the fraction unbound as the share of the substance not bound to proteins or other matrix. Usually IC50 stands for the point on the concentration scale where inhibition reaches its midpoint. On to `Cc1nc2cccc3c2nc1N[C@H](C)/C=C\C[C@H]1CNC(=O)c2cc-3[nH]c21`, for which the Activity was under 10% in data set [1]; under 10% in [2]; under 10% in [3]; “Non-toxic” in the data set with Mus musculus [6]; under 10% in [8]; under 10% in [11]. The Activity in data set [14] is under 10%; in data set [15], under 10%; in the data set with Mus musculus [16] it was 8%; in data set [17] it was under 10%; in [18], under 10%. For the same compound, in the data set on KMS-12-BM, the TGI entry is “Dose-dependent effect”. The half-life in data set [4] was 240 min. The same compound gave a bioavailability in data set [5] of 48%. The fraction unbound at 5 µM in data set [7] amounted to 0.0084. Also, the IC50 in data set [9] was 151 nM. Moreover, the metabolised at 0.5 h, 1 µM in data set [10] is 39%; in [12], 24%. Also, the inhibition in vivo at 100 mg/kg in data set [13] is 100%.
